Data as given in ChEMBL document CHEMBL1140214, “Antitumor activity of new substituted 3-(5-imidazo[2,1-b]thiazolylmethylene)-2-indolinones and 3-(5-imidazo[2,1-b]thiadiazolylmethylene)-2-indolinones: selectivity against colon tumor cells and effect on cell cycle-related events” (2008).

Tests used:
Leukemia cell = assay: Antitumor activity against human Leukemia cells after 48 hrs by SRB assay; format: functional; settings: for GI50 / TGI: Homo sapiens, Leukemia cell, 48 h; for TGI: read-out: pTGI (converted)
In short: (§1)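 NCI 60-cell panel two-stage screen: a single-dose pass at 10^-5 M, then five-dose testing for active compounds. Compounds were dissolved in DMSO and tested at five 10-fold dilutions, the highest 10^-4 M (10^-3 M in some cases). Results are given as the negative log molar concentration at three end points: pGI50, pTGI (total growth inhibition) and pLC50. Means are panel-subtype averages.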

NSCLC = assay: Antitumor activity against human NSCLC cells after 48 hrs by SRB assay; format: functional; settings: for GI50 / TGI / LC50: Homo sapiens, NSCLC, 48 h; for TGI: read-out: pTGI (converted); in short: as §1
[1] = Antitumor activity against human Colon cancer cells after 48 hrs by SRB assay; format: functional, Cancer cell lines; settings: for GI50 / TGI / LC50 (50% lethal concentration): Homo sapiens, Cancer cell lines, 48 h; for TGI: read-out: pTGI (converted); in short: as §1
[2] = Antitumor activity against human CNS cancer cells after 48 hrs by SRB assay; format: functional, Cancer cell lines; settings: for TGI: read-out: pTGI (converted); in short: as §1
Melanoma cell = assay: Antitumor activity against human Melanoma cells after 48 hrs by SRB assay; format: functional; settings: for TGI: read-out: pTGI (converted); for CC50: read-out: pLC50 (the source's name) (converted); in short: as §1
[3] = Antitumor activity against human ovarian cancer cells after 48 hrs by SRB assay; format: functional, Cancer cell lines; settings: for GI50 / TGI / LC50 (concentration killing 50% of cells): Homo sapiens, Cancer cell lines, 48 h; for TGI: read-out: pTGI (converted); in short: as §1
[4] = Antitumor activity against human renal cancer cells after 48 hrs by SRB assay; format: functional, Cancer cell lines; settings: for GI50 / TGI / LC50 (concentration killing 50% of cells): Homo sapiens, Cancer cell lines, 48 h; for TGI: read-out: pTGI (converted); in short: as §1
[5] = Antitumor activity against human prostate cancer cells after 48 hrs by SRB assay; format: functional, Cancer cell lines; settings: for TGI: read-out: pTGI (converted); in short: as §1
[6] = Antitumor activity against human Breast cancer cells after 48 hrs by SRB assay; format: functional, Cancer cell lines; settings: for GI50 / TGI / LC50: Homo sapiens, Cancer cell lines, 48 h; for TGI: read-out: pTGI (converted); in short: as §1
[7] = Homo sapiens, Cancer cell lines, 48 h, read-out: pGI50 (converted)
[8] = Homo sapiens, Cancer cell lines, 48 h
[9] = Homo sapiens, Melanoma cell, 48 h, read-out: pGI50 (converted)
[10] = Homo sapiens, Melanoma cell, 48 h

| Structure (SMILES) | GI (Leukemia cell) [µM] | GI50 (Leukemia cell) [µM] | TGI (Leukemia cell) [µM] | GI (NSCLC) [µM] | GI50 (NSCLC) [µM] | TGI (NSCLC) [µM] | GI [1] [µM] | GI50 [1] [µM] | GI50 [2] [µM] | GI50 [2, 7] [µM] | GI50 (Melanoma cell) [µM] | GI50 (Melanoma cell; [9]) [µM] | GI [3] [µM] | GI50 [3] [µM] | GI [4] [µM] | GI50 [4] [µM] | GI [5] [µM] | GI50 [5, 8] [µM] | GI [6] [µM] | GI50 [6] [µM] | other results |
| --- | --- | --- | --- | --- | --- | --- | --- | --- | --- | --- | --- | --- | --- | --- | --- | --- | --- | --- | --- | --- | --- |
| Cc1cn2c(/C=C3/C(=O)Nc4ccc(F)cc43)c(C)nc2s1 | 4.57 | 4.57 | 23.4 | 8.13 | 8.13 | 42.7 | 2.4 | 2.4 | 6.03 | 6.03 | 6.31 | 6.31 | 7.24 | 7.24 | 11.48 | 11.5 | 9.55 | 9.55 | 4.47 | 4.47 | TGI [1]: 40.7 µM; TGI [2, 8]: 33.1 µM; TGI (Melanoma cell; [10]): 35.5 µM; TGI [3]: 44.7 µM; TGI [4]: 40.7 µM; TGI [5, 8]: 40.7 µM; TGI [6]: 23.4 µM |
| Cc1ccc(-c2nc3sc(C)cn3c2/C=C2/C(=O)Nc3ccc(Cl)cc32)cc1 | 22.91 | 22.9 | 72.4 | 13.49 | 13.5 | 37.2 | 18.62 | 18.6 | 6.61 | 6.61 | 14.79 | 14.8 | 14.45 | 14.5 | 12.59 | 12.6 | 22.39 | 22.4 | 12.59 | 12.6 | LC50 (NSCLC): 69.2 µM; LC50 (50% lethal concentration) [1]: 79.4 µM; TGI [1]: 43.7 µM; LC50 [2, 8]: 55 µM; TGI [2, 8]: 20.4 µM; CC50 (Melanoma cell; [10]): 66.1 µM; TGI (Melanoma cell; [10]): 31.6 µM; LC50 (concentration killing 50% of cells) [3]: 74.1 µM; TGI [3]: 34.7 µM; LC50 (concentration killing 50% of cells) [4]: 64.6 µM; TGI [4]: 32.4 µM; TGI [5, 8]: 55 µM; LC50 [6]: 75.9 µM; TGI [6]: 38.9 µM |
| Cc1cn2c(/C=C3/C(=O)Nc4ccccc43)c(-c3ccc(Cl)cc3)nc2s1 | 18.2 | 18.2 | 44.7 | 8.13 | 8.13 | 17.8 | 10.23 | 10.2 | 6.76 | 6.76 | 9.55 | 9.55 | 10 | 10 | 3.31 | 3.31 | 9.77 | 9.77 | 6.46 | 6.46 | LC50 (NSCLC): 38 µM; LC50 (50% lethal concentration) [1]: 38.9 µM; TGI [1]: 21.4 µM; LC50 [2, 8]: 30.2 µM; TGI [2, 8]: 15.1 µM; CC50 (Melanoma cell; [10]): 32.4 µM; TGI (Melanoma cell; [10]): 19.1 µM; LC50 (concentration killing 50% of cells) [3]: 39.8 µM; TGI [3]: 20.4 µM; LC50 (concentration killing 50% of cells) [4]: 33.1 µM; TGI [4]: 18.6 µM; LC50 [5, 8]: 28.8 µM; TGI [5, 8]: 17 µM; LC50 [6]: 35.5 µM; TGI [6]: 17.8 µM |
| Cc1nn2c(/C=C3/C(=O)Nc4ccccc43)c(C)nc2s1 | 16.22 | 16.2 |  | 38.9 | 38.9 |  | 9.33 | 9.33 | 48.98 | 49 | 45.71 | 45.7 | 50.12 | 50.1 | 61.66 | 61.7 | 47.86 | 47.9 | 22.91 | 22.9 |  |
